Assay results from different studies.
Lines come from different studies, so protocols differ.
Observed: cell growth or viability

`c1ccc(-c2ccc(CNCC3(N4CCCC4)COC3)s2)cc1` gave a viability of 55.6% (U-87 MG; 30 µM; 48 h).
`CC(C)Cc1nn(C)c(=O)c2c(SCCCO)n(Cc3ccnc(NCCCCCN)c3)cc12` has an EC50 of 0.69 µM (Raji; MTT; 96 h).
With `c1ccc(-c2ccc(CNCC3(N4CCCC4)COC3)o2)cc1` the viability was 0.534% (U-87 MG; 30 µM; 48 h).
For `COc1cc(-c2ccc(-c3ccc(C(=N)N)nc3)s2)cc(OC)c1OC`, the GI50 was 5.19 µM (EKVX; SRB).
`COc1ccc(NC(=O)c2c(Nc3ccccc3)sc(C#N)c2NC(=O)CNc2ccccc2)cc1` has a viability of 87.2% (HCT-116; SRB; 10 µM; 48 h).
`COc1ccc2occ(/C=C/c3ccc(O)cc3)c(=O)c2c1` has a CC50 of 9.5 µM (HSC-2; MTT; 6.7 h).
`COc1ccc(NC(=O)c2c(Nc3ccccc3)sc(C#N)c2NC(=O)CNc2ccc(Br)cc2)cc1` gave a viability of 80.6% (HCT-116; SRB; 0.1 µM; 48 h).
For `COc1ccc(/C=C/c2coc3ccc(OC)cc3c2=O)cc1`, the CC50 was 21 µM (HSC-2; MTT; 6.7 h).
`COc1ccc(NC(=O)c2c(Nc3ccccc3)sc(C(=O)NN=Cc3ccccc3)c2NC(C)=O)cc1` gave a viability of 101% (HCT-116; SRB; 1 nM; 48 h).
`CC(C)Cc1nn(C)c(=O)c2c(SCCCO)n(Cc3cnc(NCCCCCN)c4ccccc34)cc12` has an EC50 of 0.024 µM (Raji; MTT; 96 h).
With `FC1CCN(C2(CNCc3ccc(-c4ccccc4Cl)o3)COC2)C1` (stereo not shown) the viability was 45.4% (U-87 MG; 30 µM; 48 h).
The viability of `COc1ccc(NC(=O)c2c(Nc3ccccc3)sc(C(=O)NN=Cc3cc(OC)c(OC)c(OC)c3)c2NC(C)=O)cc1` is reported as 78.4% (HCT-116; SRB; 1 µM; 48 h).
`CC(C)Cc1nn(C)c(=O)c2c(SCCCO)n(Cc3ccc(Cl)nc3)cc12` has an EC50 of 1 µM (Raji; MTT; 96 h).
`COc1ccc(NC(=O)c2c(Nc3ccccc3)sc(C#N)c2NC(=O)CNc2ccccc2[N+](=O)[O-])cc1` gave a viability of 90.4% (HCT-116; SRB; 10 nM; 48 h).
With `COc1ccc(-c2ccc(-c3ccc(C(=N)N)nc3)s2)cc1` the GI50 was 2.12 µM (OVCAR-8; SRB).
With `Cc1cn(CC(c2cn(C)c3ccccc23)c2cn(C)c3ccccc23)nn1` the inhibition was 17.9% (DH82; MTS; 20 µM; 24 h).
For `COc1ccc(NC(=O)c2c(Nc3ccccc3)sc(C(=O)NN=Cc3ccc(C)cc3)c2NC(C)=O)cc1`, the viability was 76.1% (HCT-116; SRB; 100 µM; 48 h).
`CCOC(=O)c1c(C)ncn1CC(c1cn(C)c2ccc([N+](=O)[O-])cc12)c1cn(C)c2ccc([N+](=O)[O-])cc12` has an inhibition of 43% (DH82; MTS; 200 µM; 72 h).
With `COc1ccc2occ(/C=C/c3cc(OC)c(OC)c(OC)c3)c(=O)c2c1` the CC50 was 4.2 µM (HSC-2; MTT; 23 h).
For `CCn1c(=O)c(-c2cc(NC(=O)Nc3ccccc3)c(F)cc2Br)cc2cnc(NC)cc21`, the GI50 was greater than 3 µM (32D).
The inhibition of `COC(=O)c1c(C)ncn1CC(c1c[nH]c2ccc(C)cc12)c1c[nH]c2ccc(C)cc12` is reported as 11.3% (DH82; MTS; 20 µM; 24 h).
`Cn1nnc2c(C(N)=O)ncn2c1=O` gave an EC50 of 592 µM (KATO3).
`COCCn1cc(C#Cc2cc(C(=O)NCc3ccsc3)ccc2C)c2c(N)ncnc21` gave a GI50 of greater than 3 µM (32D).
With `CCCCCCCCCCCCCCCCOP(=O)([O-])OCC[N+](C)(C)C` the inhibition was 43.9% (DH82; MTS; 20 µM; 24 h).
`COc1ccc(NC(=O)c2c(Nc3ccccc3)sc(C#N)c2NC(=O)CNc2ccccc2Cl)cc1` gave a viability of 62.9% (HCT-116; SRB; 10 µM; 48 h).
`CCn1cc(C#Cc2cc(C(=O)NCc3ccsc3)ccc2C)c2c(N)ncnc21` has a GI50 of 0.0233 µM (32D).
For `COc1ccc(C=NNC(=O)c2sc(Nc3ccccc3)c(C(=O)Nc3ccc(OC)cc3)c2NC(C)=O)cc1`, the viability was 59.4% (HCT-116; SRB; 1 µM; 48 h).
The GI50 of `C=CC(=O)N1CCC[C@@H](n2nc(-c3ccc(Oc4ccccc4)cc3)c3c(N)ncnc32)C1` is reported as 17 µM (DOHH-2; ATP luminescence; 72 h).
